Calls of active or inactive are those of the source. No cut-off for these calls is given here.
tested on: not listed separately; assay: Oral bioavailability in Wistar rat at 3 mg/kg; type: ADME, organism-based; conditions: in vivo

Row | bioavailability | Compound
1 | 97% | Cc1ccccc1-n1nc(C)c(-c2cc(F)c3nccnc3c2)c1Nc1ccccc1C(=O)O
2 | 20% | COc1ccc(Nc2c(-c3ccc(C(C)=O)cc3)c(C)nn2-c2ccccc2C)c(C(=O)O)c1
3 | 20% | COc1ccc(Nc2c(-c3ccc4nccnc4c3)c(C)nn2-c2ccccc2C)c(C(=O)O)c1

molecular target: T1, Adenosine receptor A2b (Homo sapiens, UniProt P29275); assay: Antagonist activity at adenosine A2B receptor by cAMP assay; type: functional; conditions: not given
T1 sequence (P29275 whole entry): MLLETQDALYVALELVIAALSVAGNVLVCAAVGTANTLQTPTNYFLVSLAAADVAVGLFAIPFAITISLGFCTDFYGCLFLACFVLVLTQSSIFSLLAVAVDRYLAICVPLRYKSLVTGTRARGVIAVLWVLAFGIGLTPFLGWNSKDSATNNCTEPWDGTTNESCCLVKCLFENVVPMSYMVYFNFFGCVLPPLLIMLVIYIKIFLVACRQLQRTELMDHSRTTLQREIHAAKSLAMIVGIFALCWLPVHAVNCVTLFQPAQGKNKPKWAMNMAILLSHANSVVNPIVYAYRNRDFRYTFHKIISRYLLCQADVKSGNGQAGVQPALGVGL
Procedure, shortened: (§1)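 cAMP functional assay run in antagonist mode at each receptor subtype, with IC50 values reported as means of three experiments.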

Row | IC50 | Compound
4 | > 50 µM | COc1ccc(Nc2c(-c3ccc4nccnc4c3)c(C)nn2C2CCCCC2)c(C(=O)O)c1
5 | > 50 µM | Cc1ccccc1-n1nc(C)c(-c2cc(F)c3nccnc3c2)c1Nc1ccccc1C(=O)O
6 | > 50 µM | COc1ccc(Nc2c(-c3ccc4nccnc4c3)c(C)nn2-c2ccccc2Cl)c(C(=O)O)c1
7 | > 50 µM | Cc1ccccc1-n1ncc(-c2ccc3nccnc3c2)c1Nc1ccccc1C(=O)O
8 | > 50 µM | Cc1ccccc1-n1nc(C)c(-c2ccc3nccnc3c2)c1Nc1ccc(Cl)cc1C(=O)O
9 | 1.1 µM | COc1ccc(Nc2c(-c3ccc4nccnc4c3)c(C)nn2-c2ccccc2)c(C(=O)O)c1
10 | 19 µM | Cc1ccccc1-n1nc(C(F)(F)F)c(-c2ccc3nccnc3c2)c1Nc1ccccc1C(=O)O
11 | > 50 µM | Cc1ccccc1-n1nc(C)c(-c2ccc3nccnc3c2)c1Nc1ccccc1C(=O)O
12 | > 50 µM | Cc1ccc(Nc2c(-c3ccc4nccnc4c3)c(C)nn2-c2ccccc2C)c(C(=O)O)c1
13 | > 50 µM | CCc1ccccc1-n1nc(C)c(-c2ccc3nccnc3c2)c1Nc1ccc(OC)cc1C(=O)O
14 | > 50 µM | CCc1nn(-c2ccccc2C)c(Nc2ccccc2C(=O)O)c1-c1ccc2nccnc2c1
15 | > 50 µM | COc1ccc(Nc2c(-c3ccc4nccnc4c3)c(C)nn2-c2ccccc2C)c(C(=O)O)c1

tested on: not listed separately; assay: Selectivity ratio of IC50 for adenosine A2B receptor to IC50 for adenosine A1 receptor; conditions: not given

Row | Ratio IC50 | Compound
16 | > 83000 | Cc1ccccc1-n1nc(C)c(-c2cc(F)c3nccnc3c2)c1Nc1ccccc1C(=O)O

tested on: Mus musculus; assay: Anticonvulsant activity in mouse assessed as inhibition of pentylenetetrazole-induced convulsion at 30 mg/kg, iv; type: functional, organism-based; design: dose 30 mg/kg; conditions: not given

Row | Compound | Activity
17 | Cc1ccccc1-n1nc(C)c(-c2cc(F)c3nccnc3c2)c1Nc1ccccc1C(=O)O | inactive

molecular target: T2, Adenosine receptor A3 (Homo sapiens, UniProt P0DMS8); assay: Antagonist activity at adenosine A3 receptor by cAMP assay; type: functional; conditions: not given; procedure, shortened: as §1
T2 sequence (P0DMS8 whole entry): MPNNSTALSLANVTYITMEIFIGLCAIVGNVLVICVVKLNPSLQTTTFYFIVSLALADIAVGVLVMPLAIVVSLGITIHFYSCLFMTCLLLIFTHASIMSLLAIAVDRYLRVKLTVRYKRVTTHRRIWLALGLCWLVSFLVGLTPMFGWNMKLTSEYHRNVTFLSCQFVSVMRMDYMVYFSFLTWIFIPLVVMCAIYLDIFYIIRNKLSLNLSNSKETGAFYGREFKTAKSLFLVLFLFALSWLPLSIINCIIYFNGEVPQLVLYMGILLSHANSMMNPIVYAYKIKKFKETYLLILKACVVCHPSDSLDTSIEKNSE

Row | IC50 | Compound
18 | > 10 µM | Cc1ccccc1-n1nc(C)c(-c2cc(F)c3nccnc3c2)c1Nc1ccccc1C(=O)O
19 | 13 µM | COc1ccc(Nc2c(-c3ccc4nccnc4c3)c(C)nn2-c2ccccc2C)c(C(=O)O)c1

molecular target: Adenosine receptor A2a (Homo sapiens, UniProt P29274); assay: Antagonist activity at adenosine A2A receptor by cAMP assay; type: functional; conditions: not given; procedure, shortened: as §1
Sequence (P29274 whole entry): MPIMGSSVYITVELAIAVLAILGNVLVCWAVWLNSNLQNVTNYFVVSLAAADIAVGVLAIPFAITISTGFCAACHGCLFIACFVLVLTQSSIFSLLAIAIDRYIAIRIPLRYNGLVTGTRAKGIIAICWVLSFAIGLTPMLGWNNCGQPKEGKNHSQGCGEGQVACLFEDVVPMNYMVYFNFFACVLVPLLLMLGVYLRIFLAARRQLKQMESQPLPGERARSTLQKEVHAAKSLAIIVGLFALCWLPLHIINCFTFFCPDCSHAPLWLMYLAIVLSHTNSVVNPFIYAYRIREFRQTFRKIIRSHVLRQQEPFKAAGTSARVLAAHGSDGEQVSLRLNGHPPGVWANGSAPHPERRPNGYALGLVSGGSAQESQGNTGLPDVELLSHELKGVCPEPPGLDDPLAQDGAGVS

Row | IC50 | Compound
20 | > 50 µM | COc1ccc(Nc2c(-c3ccc4nccnc4c3)c(C)nn2C2CCCCC2)c(C(=O)O)c1
21 | > 50 µM | Cc1ccccc1-n1nc(C)c(-c2cc(F)c3nccnc3c2)c1Nc1ccccc1C(=O)O
22 | > 50 µM | COc1ccc(Nc2c(-c3ccc4nccnc4c3)c(C)nn2-c2ccccc2Cl)c(C(=O)O)c1
23 | > 50 µM | Cc1ccccc1-n1ncc(-c2ccc3nccnc3c2)c1Nc1ccccc1C(=O)O
24 | > 50 µM | Cc1ccccc1-n1nc(C)c(-c2ccc3nccnc3c2)c1Nc1ccc(Cl)cc1C(=O)O
25 | 5.5 µM | COc1ccc(Nc2c(-c3ccc4nccnc4c3)c(C)nn2-c2ccccc2)c(C(=O)O)c1
26 | > 50 µM | Cc1ccccc1-n1nc(C(F)(F)F)c(-c2ccc3nccnc3c2)c1Nc1ccccc1C(=O)O
27 | > 50 µM | Cc1ccccc1-n1nc(C)c(-c2ccc3nccnc3c2)c1Nc1ccccc1C(=O)O
28 | > 50 µM | Cc1ccc(Nc2c(-c3ccc4nccnc4c3)c(C)nn2-c2ccccc2C)c(C(=O)O)c1
29 | > 50 µM | CCc1ccccc1-n1nc(C)c(-c2ccc3nccnc3c2)c1Nc1ccc(OC)cc1C(=O)O
30 | > 50 µM | CCc1nn(-c2ccccc2C)c(Nc2ccccc2C(=O)O)c1-c1ccc2nccnc2c1
31 | > 50 µM | COc1ccc(Nc2c(-c3ccc4nccnc4c3)c(C)nn2-c2ccccc2C)c(C(=O)O)c1

tested on: Rattus norvegicus; assay: Natriuretic activity in Wistar rat assessed as increase in natriuresis at 0.1 mg/kg, iv administered after 7 days of acclimatization; type: functional, organism-based; design: dose 0.1 mg/kg; conditions: not given
Procedure, shortened: (§2)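 Wistar rats received compound intravenously in 1 ml/kg vehicle (40% PEG400, 60% Tris buffer), 6–8 animals per dose group, at doses between 0.1 and 3.0 mg/kg. Urine was collected at the cage bottom into collecting tubes, usually over 4 h. Volume was measured, and sodium and potassium were read by flame photometer.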

Row | Compound | Activity
32 | Cc1ccccc1-n1nc(C)c(-c2cc(F)c3nccnc3c2)c1Nc1ccccc1C(=O)O | Active

tested on: Mus musculus; assay: Anticonvulsant activity in mouse assessed as inhibition of maximal electroshock-induced convulsion at 30 mg/kg, iv by MES test; type: functional, organism-based; design: dose 30 mg/kg; conditions: not given

Row | Compound | Activity
33 | Cc1ccccc1-n1nc(C)c(-c2cc(F)c3nccnc3c2)c1Nc1ccccc1C(=O)O | inactive

molecular target: T3, Adenosine receptor A1 (Homo sapiens, UniProt P30542); assay: Antagonist activity at adenosine A1 receptor by cAMP assay; type: functional; conditions: not given; procedure, shortened: as §1
T3 sequence (P30542 whole entry): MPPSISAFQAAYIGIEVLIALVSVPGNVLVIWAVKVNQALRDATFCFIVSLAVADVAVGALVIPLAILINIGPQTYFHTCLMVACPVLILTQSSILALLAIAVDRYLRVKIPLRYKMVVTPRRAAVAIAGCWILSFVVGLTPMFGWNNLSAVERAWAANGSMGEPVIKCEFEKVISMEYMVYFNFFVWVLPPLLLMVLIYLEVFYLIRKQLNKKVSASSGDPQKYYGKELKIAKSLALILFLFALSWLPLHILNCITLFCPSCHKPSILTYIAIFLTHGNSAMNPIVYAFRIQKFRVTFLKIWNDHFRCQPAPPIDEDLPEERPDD

Row | IC50 | Compound
34 | 0.027 µM | COc1ccc(Nc2c(-c3ccc4c(c3)OCCO4)c(C)nn2-c2ccccc2C)c(C(=O)O)c1
35 | 0.435 µM | COc1ccc(Nc2c(-c3ccc4nccnc4c3)c(C)nn2C2CCCCC2)c(C(=O)O)c1
36 | 0.568 µM | COc1ccc(Nc2c(-c3ccc(C)c(C)c3)c(C)nn2-c2ccccc2C)c(C(=O)O)c1
37 | 0.0073 µM | COc1ccc(Nc2c(-c3ccc4nccnc4c3)c(C)nn2-c2ccccc2Cl)c(C(=O)O)c1
38 | 0.277 µM | Cc1ccccc1-n1ncc(-c2ccc3nccnc3c2)c1Nc1ccccc1C(=O)O
39 | 0.233 µM | COc1ccc(Nc2c(-c3ccc(OC)c(OC)c3)c(C)nn2-c2ccccc2C)c(C(=O)O)c1
40 | 0.294 µM | COc1ccc(Nc2c(-c3ccc(F)c(F)c3)c(C)nn2-c2ccccc2C)c(C(=O)O)c1
41 | 0.016 µM | Cc1ccccc1-n1nc(C)c(-c2ccc3nccnc3c2)c1Nc1ccc(Cl)cc1C(=O)O
42 | 0.0028 µM | COc1ccc(Nc2c(-c3ccc4nccnc4c3)c(C)nn2-c2ccccc2)c(C(=O)O)c1
43 | 0.009 µM | Cc1ccccc1-n1nc(C(F)(F)F)c(-c2ccc3nccnc3c2)c1Nc1ccccc1C(=O)O
44 | 0.00316 µM | COc1ccc(Nc2c(-c3ccc(C)cc3)c(C)nn2-c2ccccc2C)c(C(=O)O)c1
45 | 0.231 µM | COc1ccc(Nc2c(-c3ccc4c(c3)OCO4)c(C)nn2-c2ccccc2C)c(C(=O)O)c1
46 | 0.008 µM | Cc1ccccc1-n1nc(C)c(-c2ccc3nccnc3c2)c1Nc1ccccc1C(=O)O
47 | 0.00139 µM | COc1ccc(Nc2c(-c3ccc(F)cc3)c(C)nn2-c2ccccc2C)c(C(=O)O)c1
48 | 0.0051 µM | Cc1ccc(Nc2c(-c3ccc4nccnc4c3)c(C)nn2-c2ccccc2C)c(C(=O)O)c1
49 | 0.04 µM | COc1ccc(Nc2c(-c3ccc(C(C)=O)cc3)c(C)nn2-c2ccccc2C)c(C(=O)O)c1
50 | 0.306 µM | COc1ccc(-c2c(C)nn(-c3ccccc3C)c2Nc2ccc(OC)cc2C(=O)O)cc1
51 | 0.0064 µM | CCc1ccccc1-n1nc(C)c(-c2ccc3nccnc3c2)c1Nc1ccc(OC)cc1C(=O)O
52 | 0.013 µM | CCc1nn(-c2ccccc2C)c(Nc2ccccc2C(=O)O)c1-c1ccc2nccnc2c1
53 | 0.0032 µM | COc1ccc(Nc2c(-c3ccc4nccnc4c3)c(C)nn2-c2ccccc2C)c(C(=O)O)c1

tested on: not listed separately; assay: Half life in Wistar rat at 1 mg/kg, iv and 3 mg/kg, po; type: ADME, organism-based; conditions: in vivo
Procedure, shortened: (§3)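 Pharmacokinetics in Wistar rats, with intravenous dosing at 1 mg/kg in a vehicle of 1% DMSO and 99% plasma.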

Row | half-life | Compound
54 | 1.8 h | Cc1ccccc1-n1nc(C)c(-c2cc(F)c3nccnc3c2)c1Nc1ccccc1C(=O)O
55 | 1.5 h | COc1ccc(Nc2c(-c3ccc(C(C)=O)cc3)c(C)nn2-c2ccccc2C)c(C(=O)O)c1
56 | 0.4 h | COc1ccc(Nc2c(-c3ccc4nccnc4c3)c(C)nn2-c2ccccc2C)c(C(=O)O)c1

tested on: Rattus norvegicus; assay: Diuretic activity in Wistar rat assessed as urine volume at 0.3 mg/kg, iv administered after 7 days of acclimatization; type: functional, organism-based; design: dose 0.3 mg/kg; conditions: not given; procedure, shortened: as §2

Row | Compound | Activity
57 | Cc1ccccc1-n1nc(C)c(-c2cc(F)c3nccnc3c2)c1Nc1ccccc1C(=O)O | Active

tested on: not listed separately; assay: Blood clearance in Wistar rat at 1 mg/kg, iv and 3 mg/kg, po; type: ADME, organism-based; conditions: whole blood; procedure, shortened: as §3

Row | clearance | Compound
58 | 9.5 mL/min/kg | Cc1ccccc1-n1nc(C)c(-c2cc(F)c3nccnc3c2)c1Nc1ccccc1C(=O)O
59 | 66.7 mL/min/kg | COc1ccc(Nc2c(-c3ccc(C(C)=O)cc3)c(C)nn2-c2ccccc2C)c(C(=O)O)c1
60 | 43.7 mL/min/kg | COc1ccc(Nc2c(-c3ccc4nccnc4c3)c(C)nn2-c2ccccc2C)c(C(=O)O)c1

Reference: ChEMBL document CHEMBL1255521, “Identification and optimization of substituted 5-aminopyrazoles as potent and selective adenosine A1 receptor antagonists” (Bioorg Med Chem Lett, 2010)
